# Experiments:
# [1] = target: human cannabinoid CB1 receptor (Homo sapiens, UniProt P21554); assay: Plate-based assay, inhibition of CB1 receptor internalization; type: cell-based
# [2] = target: human cannabinoid CB2 receptor (Homo sapiens, UniProt P34972); assay: Plate-based assay, inhibition of CB2 receptor internalization; type: cell-based
# Summary of the method: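 CHO cells stably expressing human CB2, seeded at 2.0 × 10^5 cells/mL in 96-well plates, grown 24 h in DMEM/F12 with 10% FBS. Preincubated 1 h with twofold serial dilutions of test compound (top 10 μM; DMSO <0.1% final), then 1 h with 2 nM [3H]-CP 55,940. Washed, NaOH-lysed, scintillation counted, and normalized to no-compound uptake. IC50 from sigmoid nonlinear fit, means ± SE (n = 6). JD5037 as positive control.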
# HRH4 = HRH4 (Homo sapiens, UniProt Q9H3N8); assay: DiscoveRX gpcrMAX panel, agonist/antagonist; type: cell-based; settings: HRH4, antagonist mode; negative inhibition may indicate agonist or PAM activity
# Sequence of HRH4 (Q9H3N8 whole entry): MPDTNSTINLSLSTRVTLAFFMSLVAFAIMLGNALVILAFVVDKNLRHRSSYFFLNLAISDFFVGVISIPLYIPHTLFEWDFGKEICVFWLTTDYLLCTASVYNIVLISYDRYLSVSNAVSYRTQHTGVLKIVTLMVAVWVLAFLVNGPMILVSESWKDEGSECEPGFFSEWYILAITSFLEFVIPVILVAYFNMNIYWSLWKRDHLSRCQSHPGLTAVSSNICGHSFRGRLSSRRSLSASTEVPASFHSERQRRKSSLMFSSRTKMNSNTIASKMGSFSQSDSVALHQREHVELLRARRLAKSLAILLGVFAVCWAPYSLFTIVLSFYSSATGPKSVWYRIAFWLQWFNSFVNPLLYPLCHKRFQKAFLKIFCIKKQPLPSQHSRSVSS
# RXFP3 = target: T1, RXFP3 (Homo sapiens, UniProt Q9NSD7); assay: DiscoveRX gpcrMAX panel, agonist/antagonist; type: cell-based; settings: RXFP3, antagonist mode; negative inhibition may indicate agonist or PAM activity
# T1 sequence (Q9NSD7 1-469): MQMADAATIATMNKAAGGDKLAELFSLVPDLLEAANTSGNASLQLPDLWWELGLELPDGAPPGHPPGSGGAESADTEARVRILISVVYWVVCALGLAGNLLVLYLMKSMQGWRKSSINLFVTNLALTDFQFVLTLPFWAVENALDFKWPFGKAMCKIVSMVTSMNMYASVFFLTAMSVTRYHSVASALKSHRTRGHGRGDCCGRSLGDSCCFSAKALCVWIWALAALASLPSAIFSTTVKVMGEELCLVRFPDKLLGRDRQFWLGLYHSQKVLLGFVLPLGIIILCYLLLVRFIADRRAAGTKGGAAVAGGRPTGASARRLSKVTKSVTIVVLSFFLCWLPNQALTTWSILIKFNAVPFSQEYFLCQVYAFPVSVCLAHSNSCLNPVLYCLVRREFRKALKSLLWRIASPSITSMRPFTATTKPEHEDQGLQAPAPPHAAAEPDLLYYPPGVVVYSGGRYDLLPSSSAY
# FSH receptor = settings: previously reported; cited from earlier work
# Sequence of human cannabinoid CB2 receptor (P34972 whole entry): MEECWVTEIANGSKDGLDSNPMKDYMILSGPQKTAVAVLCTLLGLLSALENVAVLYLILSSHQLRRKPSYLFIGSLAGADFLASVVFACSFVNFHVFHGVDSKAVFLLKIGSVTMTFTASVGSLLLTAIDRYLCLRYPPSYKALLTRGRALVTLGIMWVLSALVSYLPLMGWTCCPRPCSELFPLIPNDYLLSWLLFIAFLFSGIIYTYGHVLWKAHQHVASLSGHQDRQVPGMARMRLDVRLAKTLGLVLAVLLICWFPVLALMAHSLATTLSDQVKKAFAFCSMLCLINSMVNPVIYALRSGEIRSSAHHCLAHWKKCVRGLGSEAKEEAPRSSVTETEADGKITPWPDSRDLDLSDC
# Sequence of human cannabinoid CB1 receptor (P21554 whole entry): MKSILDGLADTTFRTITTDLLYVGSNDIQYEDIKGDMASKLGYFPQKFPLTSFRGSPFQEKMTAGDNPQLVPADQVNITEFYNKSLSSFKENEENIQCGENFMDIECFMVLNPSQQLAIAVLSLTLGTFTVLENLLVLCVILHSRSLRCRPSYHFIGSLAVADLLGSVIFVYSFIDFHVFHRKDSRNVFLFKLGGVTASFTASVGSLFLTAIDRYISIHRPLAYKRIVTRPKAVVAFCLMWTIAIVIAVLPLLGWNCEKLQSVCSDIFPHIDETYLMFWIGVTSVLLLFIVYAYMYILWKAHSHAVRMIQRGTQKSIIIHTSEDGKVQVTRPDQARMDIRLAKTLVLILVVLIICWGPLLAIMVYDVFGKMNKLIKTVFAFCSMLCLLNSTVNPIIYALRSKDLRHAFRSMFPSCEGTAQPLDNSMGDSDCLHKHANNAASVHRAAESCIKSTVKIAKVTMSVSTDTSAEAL
compound,measurement,setting,value
"C/C=C/C=C/C=C\CC/C=C/C=C/C(=O)NCC(C)(C)O [Compound 4, hydroXy-γ-sanshool]","fold more potent for CB1, 4 vs 5",[1]; C-8 cis-isomer 4 compared with 5,10 fold
"C/C=C/C=C/C=C/CC/C=C/C=C/C(=O)NCC(C)C [Compound 7, (2E,4E,8E,10E,12E)-N-isobutyl-2,4,8,10,12-tetradecapentaenamide]",antagonistic properties against the CB1 receptor (in words),[1],strong antagonistic properties
same,antagonism of the CB2 receptor (in words),[2],weak antagonists
same,% inhibition,HRH4,−54%
same,% inhibition,RXFP3,−81%
"C/C=C/C=C/C=C\CC/C=C/C(=O)NCC(C)(C)O [Compound 2, hydroXy-α-sanshool]","fold increase in activity against the CB2 receptor, 2 vs 3",[2]; cis configuration at C-6 of 2 compared with 3,2 fold
"CC/C=C/C/C=C\CC/C=C/C=C/C(=O)NCC(C)(C)O [Compound 6, isobungeanool]",antagonism of the CB2 receptor (in words),[2],weak antagonists
"CCCCCCCCC/C=C/C=C/C(=O)NCC(C)(C)O [Compound 8, tetrahydrobungeanool]",IC50,[2],1.8 nM
CCCCCc1cc(O)c2c(c1)OC(C)(C)[C@@H]1CCC(C)=C[C@@H]21 [Δ^9-tetrahydrocannabinol],inhibition of the FSH receptor (in words),FSH receptor,specific inhibition
"CC(C)[C@H](N=C(NS(=O)(=O)c1ccc(Cl)cc1)N1C[C@H](c2ccccc2)C(c2ccc(Cl)cc2)=N1)C(N)=O [JD5037, reference compound]","IC50 of positive control, CB1 (in words)",[1]; positive control,within the expected range
same,"IC50 of positive control, CB2 (in words)",[2]; positive control,within the expected range

# Reference: paper PMC8385540 (Journal of natural products, 2013)
